According to ChEMBL document CHEMBL1128424, “New orally active serine protease inhibitors” (J Med Chem, 1995):

Tests used:
Prothrombin = Prothrombin (Homo sapiens, UniProt P00734); experiment: Concentration required to inhibit enzymatic cleavage of the chromogenic substrate (H-D-Phe-Pip-Arg-pNA) thrombin in vitro.
Neutrophil elastase = molecular target: T1, Neutrophil elastase (Homo sapiens, UniProt P08246); experiment: Concentration required to inhibit enzymatic cleavage of the chromogenic substrate (MeO-Suc-Ala-Ala-Pro-Val-pNA) for sputum elastase in vitro.
T1 sequence (P08246 whole entry): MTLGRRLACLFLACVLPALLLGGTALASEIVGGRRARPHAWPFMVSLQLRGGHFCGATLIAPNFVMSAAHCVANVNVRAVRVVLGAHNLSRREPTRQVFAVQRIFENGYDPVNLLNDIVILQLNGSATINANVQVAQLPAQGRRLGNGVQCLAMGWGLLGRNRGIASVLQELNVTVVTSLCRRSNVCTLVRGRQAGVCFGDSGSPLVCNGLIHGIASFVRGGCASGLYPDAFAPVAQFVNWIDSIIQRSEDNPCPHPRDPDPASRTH

Serine protease 1 = Serine protease 1 (Homo sapiens, UniProt P07477); experiment: Concentration required to inhibit enzymatic cleavage of the chromogenic substrate (Boc-Phe-Ser-Arg-AMC) for trypsin in vitro.
Chain of Serine protease 1 (P07477 whole entry): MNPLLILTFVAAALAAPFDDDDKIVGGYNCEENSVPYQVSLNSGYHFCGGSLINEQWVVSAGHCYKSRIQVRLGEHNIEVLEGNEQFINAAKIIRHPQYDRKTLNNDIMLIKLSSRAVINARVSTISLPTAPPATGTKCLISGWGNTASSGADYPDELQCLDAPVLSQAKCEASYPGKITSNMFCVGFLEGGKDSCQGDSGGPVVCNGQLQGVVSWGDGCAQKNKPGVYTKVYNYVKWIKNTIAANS

Plasma kallikrein = Plasma kallikrein (Homo sapiens, UniProt P03952); experiment: Concentration required to inhibit enzymatic cleavage of the chromogenic substrate (H-D-Pro-Phe-Arg-pNA) for plasma kallikrein in vitro.
Chain of Plasma kallikrein (P03952 whole entry, looked up): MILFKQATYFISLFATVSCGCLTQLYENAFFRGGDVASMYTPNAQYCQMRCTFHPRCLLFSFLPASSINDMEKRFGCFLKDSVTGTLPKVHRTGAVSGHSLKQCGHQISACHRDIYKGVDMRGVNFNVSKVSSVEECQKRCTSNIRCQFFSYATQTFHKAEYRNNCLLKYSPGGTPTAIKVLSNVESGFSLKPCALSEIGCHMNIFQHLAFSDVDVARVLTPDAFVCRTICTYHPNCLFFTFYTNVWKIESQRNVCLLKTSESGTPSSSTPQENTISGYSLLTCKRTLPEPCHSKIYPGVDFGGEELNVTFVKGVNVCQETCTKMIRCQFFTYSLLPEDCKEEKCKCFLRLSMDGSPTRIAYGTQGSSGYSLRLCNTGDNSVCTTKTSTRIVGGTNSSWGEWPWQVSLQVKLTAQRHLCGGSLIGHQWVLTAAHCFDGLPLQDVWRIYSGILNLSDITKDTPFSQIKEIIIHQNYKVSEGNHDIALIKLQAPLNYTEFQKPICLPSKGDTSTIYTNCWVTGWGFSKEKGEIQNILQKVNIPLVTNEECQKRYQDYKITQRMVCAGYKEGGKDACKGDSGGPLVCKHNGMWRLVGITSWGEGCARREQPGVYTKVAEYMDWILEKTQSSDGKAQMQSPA

Cathepsin G = molecular target: T2, Cathepsin G (Homo sapiens, UniProt P08311); experiment: Concentration required to inhibit enzymatic cleavage of the chromogenic substrate (MeO-Suc-Ala-Ala-Pro-Met-pNA) for cathepsin G in vitro.
T2 sequence (P08311 whole entry): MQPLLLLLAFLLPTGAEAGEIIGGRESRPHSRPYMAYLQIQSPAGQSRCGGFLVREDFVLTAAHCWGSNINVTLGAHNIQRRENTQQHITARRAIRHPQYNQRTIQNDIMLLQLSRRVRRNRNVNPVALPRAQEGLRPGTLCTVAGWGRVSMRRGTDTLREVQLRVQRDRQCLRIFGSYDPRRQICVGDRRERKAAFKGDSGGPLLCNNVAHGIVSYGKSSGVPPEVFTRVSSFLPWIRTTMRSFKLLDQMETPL

Chymotrypsinogen A = Chymotrypsinogen A (Bos taurus, UniProt P00766); experiment: Concentration required to inhibit enzymatic cleavage of the chromogenic substrate (Suc-Ala-Ala-Pro-Phe-pNA) for chymotrypsin in vitro.
Kallikrein-1 = Kallikrein-1 (Homo sapiens, UniProt P06870); experiment: Concentration required to inhibit enzymatic cleavage of the chromogenic substrate (H-D-Val-Leu-Arg-pNA) for pancreatic kallikrein in vitro.
Chain of Kallikrein-1 (P06870 whole entry): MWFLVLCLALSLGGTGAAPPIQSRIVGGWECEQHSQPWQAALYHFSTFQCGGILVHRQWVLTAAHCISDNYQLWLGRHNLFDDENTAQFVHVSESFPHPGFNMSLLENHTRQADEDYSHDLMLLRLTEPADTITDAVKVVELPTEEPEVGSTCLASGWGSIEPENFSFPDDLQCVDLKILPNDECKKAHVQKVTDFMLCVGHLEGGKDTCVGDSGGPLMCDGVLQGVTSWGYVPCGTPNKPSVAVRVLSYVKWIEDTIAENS

Plasminogen = Plasminogen (Rattus norvegicus, UniProt Q01177); experiment: Concentration required to inhibit enzymatic cleavage of the chromogenic substrate (H-D-Val-Leu-Lys-pNA) for plasmin in vitro.
Chain of Plasminogen (Q01177 97-581 limits assumed): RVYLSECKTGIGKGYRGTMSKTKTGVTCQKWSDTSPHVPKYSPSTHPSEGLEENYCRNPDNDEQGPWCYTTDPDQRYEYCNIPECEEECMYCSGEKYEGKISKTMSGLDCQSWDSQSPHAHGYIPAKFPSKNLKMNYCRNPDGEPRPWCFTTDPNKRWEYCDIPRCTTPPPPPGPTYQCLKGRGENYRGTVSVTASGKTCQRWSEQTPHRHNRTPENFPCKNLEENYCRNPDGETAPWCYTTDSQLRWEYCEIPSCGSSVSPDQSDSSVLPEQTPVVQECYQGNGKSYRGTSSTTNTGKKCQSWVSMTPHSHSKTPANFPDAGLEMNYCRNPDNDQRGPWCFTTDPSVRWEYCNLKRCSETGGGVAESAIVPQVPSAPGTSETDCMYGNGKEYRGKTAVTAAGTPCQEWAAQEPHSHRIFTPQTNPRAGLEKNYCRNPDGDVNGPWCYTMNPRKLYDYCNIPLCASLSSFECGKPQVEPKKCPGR
Chain of Plasminogen (Q01177 582-812 limits assumed): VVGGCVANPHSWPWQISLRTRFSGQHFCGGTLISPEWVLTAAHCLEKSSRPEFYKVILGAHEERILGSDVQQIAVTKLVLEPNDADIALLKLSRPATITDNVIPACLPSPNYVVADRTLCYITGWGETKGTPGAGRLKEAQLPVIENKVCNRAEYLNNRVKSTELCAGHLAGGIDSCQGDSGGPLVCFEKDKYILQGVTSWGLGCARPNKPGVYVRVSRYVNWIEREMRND

[1] = Concentration required to inhibit enzymatic cleavage of the chromogenic substrate (Suc-Ala-Ala-Ala-AMC) for pancreatic elastase in vitro.; set-up: species or system Homo sapiens
[2] = Half-life in rat small intestine homogenate.; format: ADME, organism-based
Outline: (§1)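 Compound in MeOH (1 mg/mL stock) incubated with rat or dog plasma, liver homogenate or small intestine homogenate at 37 °C for 120 min; aliquots taken at regular intervals into acetonitrile with 1% methanesulfonic acid at 5 °C, centrifuged 10 000 rpm 1 min, analyzed by HPLC to give hydrolysis half-life (min) and products.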

[3] = Half-life in dog small intestine homogenate.; format: ADME, organism-based, Canis lupus familiaris; outline: as §1
[4] = Half-life in dog plasma.; format: ADME, organism-based, Canis lupus familiaris; outline: as §1
[5] = Half-life in rat plasma.; format: ADME, organism-based; outline: as §1
[6] = Half-life in dog liver homogenate.; format: ADME, organism-based, Canis lupus familiaris; outline: as §1
[7] = Half-life in rat liver homogenate.; format: ADME, organism-based; outline: as §1
[8] = Area under the plasma concentration was determined in fasted Beagle dogs after peroral administration of 100 mg/kg; format: ADME, organism-based, Canis lupus familiaris; set-up: dose 100 mg/kg, route oral; settings: dog, po
Outline: (§2)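 Fasted beagle dogs dosed orally; plasma (0.2 mL) deproteinized with acetonitrile containing 1% methanesulfonic acid at 5 °C, centrifuged 10 min at 3000 rpm at 5 °C, analyzed by HPLC with n-propyl or iso-amyl 4-hydroxybenzoate as internal standard.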

[9] = Area under the plasma concentration was determined in fasted Beagle dogs after peroral administration of 20 mg/kg; format: ADME, organism-based, Canis lupus familiaris; set-up: dose 20 mg/kg, route oral; settings: dog, po; outline: as §2

Row | IC50 (Prothrombin) [µM] | IC50 (Neutrophil elastase) [µM] | IC50 (Serine protease 1) [µM] | IC50 (Plasma kallikrein) [µM] | IC50 (Cathepsin G) [µM] | IC50 (Chymotrypsinogen A) [µM] | IC50 (Kallikrein-1) [µM] | IC50 (Plasminogen) [µM] | IC50 [1] [µM] | half-life [2] [min] | half-life [3] [min] | half-life [4] [min] | half-life [5] [min] | half-life [6] [min] | half-life [7] [min] | AUC [8] [ng·h/mL] | AUC [9] [ng·h/mL] | SMILES
1 | 108 | > 100 | 0.055 | 2.32 | > 100 | > 100 | > 100 | 12.5 | > 100 | – | – | – | – | – | – | – | – | N=C(N)Nc1ccc(C(=O)Oc2ccc(CC(=O)O)cc2)cc1
2 | 3.66 | > 100 | 0.0112 | 0.19 | > 100 | > 100 | 15.7 | 0.873 | > 100 | 11 | > 60 | 25 | < 1 | < 1 | < 1 | – | – | C=CCN(CC(=O)OCC)C(=O)/C(C)=C/c1ccc(C(=O)Oc2ccc(C(=N)N)cc2)cc1.CS(=O)(=O)O
3 | 35 | > 100 | 0.00413 | 0.0965 | > 100 | > 100 | > 100 | 1.83 | > 100 | > 60 | > 60 | 15 | > 60 | > 60 | > 60 | 27000 | 5230 | C=CCN(CC(=O)O)C(=O)/C(C)=C/c1ccc(C(=O)Oc2ccc(C(=N)N)cc2)cc1.CS(=O)(=O)O
4 | – | > 100 | 0.0506 | 1.48 | > 100 | > 100 | 34.1 | 2.62 | > 100 | – | – | – | – | – | – | – | 1820 | CN(C)C(=O)COC(=O)Cc1ccc(OC(=O)c2ccc(NC(=N)N)cc2)cc1.CS(=O)(=O)O [CAMOSTAT MESILATE]
